Assay outcomes (PubChem BioAssay)
Most compounds without a hit are left out; they make up all but 9.8% or so of the library.
Rad51 HR inh: human RAD51 strand exchange inhibitors, primary screen, biochemical, fluorescence; hRad51 DNA strand exchange, fluorescence dequenching; inhibition, % at 10 µM; 0.085% of 200,000 active; AID 1385, 2008;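 active means inhibition above 40% at the single screening dose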;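 further: 0% = DMSO control wells and 100% = blanks with heterologous ssDNA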
Target sequence (Q06609 whole entry, looked up): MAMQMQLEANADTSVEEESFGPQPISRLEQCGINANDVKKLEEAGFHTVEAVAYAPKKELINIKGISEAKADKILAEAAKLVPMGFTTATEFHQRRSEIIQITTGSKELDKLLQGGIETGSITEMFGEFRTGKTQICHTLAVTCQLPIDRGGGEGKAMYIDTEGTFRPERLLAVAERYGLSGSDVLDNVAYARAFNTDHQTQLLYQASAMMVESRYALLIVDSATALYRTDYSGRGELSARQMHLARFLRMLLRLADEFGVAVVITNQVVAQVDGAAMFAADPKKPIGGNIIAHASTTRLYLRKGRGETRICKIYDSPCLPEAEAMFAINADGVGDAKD
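Material: hRad51 filaments on single-stranded DNA; Reagent: Donor/quencher-labelled 47-bp dsDNA substrate; Compound: 10 µM final, single point; Schedule: 37 °C 15-min filament assembly, 30-min compound preincubation, 15-min exchange; Technique: FRET fluorescence, excitation 485 nm, emission 520 nm; Benchmarks: control wells and blank wells on each plate.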
Calpain2 inh: inhibitors of pig calpain II, primary screen, biochemical, fluorogenic peptide substrate, 1536-well. purified calpain II, 30 min. inhibition, % at 16 µM. 0.37% of 220,000 active. AID 1236, 2008;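 active means inhibition above about 50%, limit read from the data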
PMI activator: activators of human PMI, primary screen, biochemical, fluorescence intensity, near-Km mannose 6-phosphate. Mannose-6-phosphate isomerase (Homo sapiens), P34949. purified human PMI, coupled resazurin fluorescence, 20 min; hits give high values; 1 = vehicle control, 0 substrate-free wells. 0.005% of 190,000 active. activation factor at 20 µM;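 active means activation factor of 2 or more at 20 µM, relative to plate controls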
Lmaj promast: Leishmania major promastigote growth inhibition, primary screen | Leishmania major promastigotes, resazurin fluorescence viability | 9% of 200,000 active | AID 1063, 2008 | inhibition, % at 10 µM; in the data active means inhibition above about 50%;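 further: promastigotes grown with compound for 44 hours at 28 °C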
PMI act satM6P: human PMI activators, high substrate, primary screen, biochemical, fluorescence intensity, near-saturating mannose 6-phosphate; Mannose-6-phosphate isomerase (Homo sapiens), P34949; coupled PMI enzyme assay, resazurin fluorescence, 20 min; hits give high values; 1 = untreated enzyme, 0 = substrate-free blank; activation factor at 20 µM; 0.34% of 190,000 active;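 active means activation factor of 2 or more at 20 µM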
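test system = human PMI in coupled enzyme assay | medium = HEPES-buffered pH 7.4 with magnesium and detergent | also added = 1.0 mM mannose-6-phosphate substrate with 0.22 mM NADP+ | compound = 20 µM single dose | times = 20 min incubation at room temperature | measured by = resorufin fluorescence (Ex 544/Em 590 nm) from resazurin via diaphorase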
WT yeast gro inh: growth inhibition of WT strain, primary screen, mitochondrial fusion inhibitor project, WT and mutant strains, chemical genetic; mitochondrial fusion phenotypic screen; inhibition, % at 10 µM; 2.1% of 190,000 active; in the data active means inhibition above about 58%; tested in S. cerevisiae
Lmaj promast 1uM: Leishmania major promastigote growth inhibition, confirmation, 1 µM repeat of primary hits; shares compounds with Lmaj promast; inhibition, % at 1 µM; AID 1258, 2008; L. major promastigote growth, resazurin fluorescence, 48 h; 13% of 1,100 active;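 active means inhibition above about 50% in both repeat tests, limit read from the data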
* marks the source's active call; other numbers are inactive results; i = inactive; nt = no result given.

SMILES	Rad51 HR inh	Calpain2 inh	PMI activator	Lmaj promast	PMI act satM6P	WT yeast gro inh	Lmaj promast 1uM
Cn1nc(-c2ccc3c(c2)OCCO3)c2ccccc2c1=O	8	-4	1.1	2	1.1	-5	nt
O=C(O)COc1ccccc1/C=C1\SC(=S)N(c2cccnc2)C1=O	19	29	nt	nt	nt	nt	nt
O=C(O)c1ccc2c(c1)C(=O)N(c1nccs1)C2=O	-1	-5	nt	nt	nt	nt	nt
NCCCCCC(=O)N/N=C/c1coc2ccccc2c1=O	7	-19	nt	nt	nt	nt	nt
CCc1ccccc1Nc1nc2ccccc2n1C	-2	-21	1	57*	1	3	7
Cc1ccc(S(=O)(=O)N[C@H](C(=O)OCn2nnc3ccccc3c2=O)C(C)C)cc1	-3	6	1	67*	1.1	0	-8
Cn1c(CO)cnc1-c1ccccc1	15	1	nt	nt	nt	nt	nt
Cc1ccc(S(=O)(=O)NNC(=O)C2CCN(Cc3ccccc3)CC2)cc1	2	-2	1.1	85*	1.1	-32	4
CCn1c(Cc2ccccc2)nnc1SCC(=O)NC(C)(C)C	3	-11	1.1	-9	0.5	31	nt
O=C(Nc1ccccc1NC(=O)NC1CCCCC1)NC1CCCCC1	-174	-21	0.9	23	1	-16	nt
CN(c1ccccc1)P(=O)(N(C)c1ccccc1)N(C)c1ccccc1	7	0	1.2	98*	1.1	9	5
Cc1nn(-c2ccccc2)c(N)c1C(O)(CC(=O)C(F)(F)F)C(F)(F)F (stereo not drawn)	-8	-9	0.9	-6	0.9	10	nt
COc1ccccc1OCCC(=O)OCC(=O)Nc1ccc(Br)cc1F	-3	-4	1	-6	0.9	13	nt
COc1ccc(OCC(O)CN2CCN(c3ccc(Cl)cc3)CC2)cc1 (stereo not drawn)	7	1	nt	nt	nt	nt	nt
Cc1c(C(=O)NCC2COc3ccccc3O2)oc2ccc(S(=O)(=O)N3CC(C)CC(C)C3)cc12 (stereo not drawn)	-2	-30	0.8	59*	0.9	-2	6
CC(C)(C)[C@]1(O)CCN2C[C@H]3c4ccccc4CCc4cccc(c43)[C@@H]2C1	-3	12	1.1	57*	1.1	19	15
COc1ccc(CC(=O)NC(C)c2nnc(SCC(=O)c3ccc(Br)cc3)n2C)cc1 (stereo not drawn)	-11	-52	1	75*	1.2	-5	-4
O=C(Nc1cccc(-c2nnn(CC(=O)N3CCc4ccccc4C3)n2)c1)C1CCC1	-3	-46	1	99*	1	-3	-2
Cc1ccc(C(C)C)c(OCc2nn(CC(=O)c3ccc(Cl)cc3)c3[n+]2CCCCC3)c1	3	7	1.1	98*	1	38	11
Cc1[nH]c2c(ccc3ccccc32)c1C1C(CCN)C1(C)C (stereo not drawn)	8	-31	0.9	100*	0.9	35	-21
Cc1c(=O)n(OCc2ccccc2F)c2ccccc2[n+]1[O-]	-1	73*	1	73*	1.1	-2	-19
CCN(CC)CCCN(Cc1cc2cc3c(cc2[nH]c1=O)OCO3)C(=S)Nc1ccccc1OC	-3	-80	0.9	-4	0.9	-1	nt
CCC[n+]1c(C)sc2c3c(ccc21)CCCC3	-2	-22	0.8	100*	1.3	39	35
CN(C)c1nc(N)c([N+](=O)[O-])c(NCC2CCCO2)n1 (stereo not drawn)	18	12	nt	nt	nt	nt	nt
Cc1ccccc1N1C(=O)C2C3C=CC(C2C1=O)N(C)C3=O (stereo not drawn)	0	-8	1	-6	1	-4	nt
